Consider 20 compounds from ChEMBL document CHEMBL1122644, “Ring-substituted 1,2-dialkylated 1,2-bis(hydroxyphenyl)ethanes. 2. Synthesis and estrogen receptor binding affinity of 4,4'-, 5,5'-, and 6,6'-disubstituted metahexestrols” (J Med Chem, 1984).

Some results are limits rather than exact numbers.

Assay [1] concerns the target Estrogen receptor (Bos taurus) (UniProt Q9XSB5+P49884). Put plainly: Relative binding affinity for calf uterine estrogen receptor is the ratio of molar concentrations of 17-beta-estradiol and compound required to decrease amount of bound [3H]-E2 by 50% X 100. The assay is classed as protein assay. Summed up:
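Calf uterine cytosol incubated with [3H]estradiol and competitor at 4 °C for 16 h. Free ligand removed with dextran-coated charcoal, then centrifuged and a supernatant aliquot counted. Six competitor concentrations chosen to span 50% competition on a semilog plot. Molar concentrations of unlabeled estradiol and test compound giving 50% reduction in binding were read from the plot.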

For assay [2], the target named is T1, Estrogen receptor (Mus musculus) (UniProt O08537+P19785). Put plainly: Anti-estrogenic activity in mouse uterotrophic assay at 0 ug. Also on record: unit not given here. Type of assay: functional. Summed up: (§1)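 Immature female NMRI mice, 20 days old (14.5 ± 1.2 g), randomized into groups of 10. Test compound in olive oil (0.1 mL) given subcutaneously daily for 3 days alongside estrone stimulation. Uteri removed 24 h after last injection, fixed in Bouin's solution, washed, dried and weighed. Readout is inhibition of estrone-stimulated uterine growth.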
T1 sequence (O08537 whole entry, looked up): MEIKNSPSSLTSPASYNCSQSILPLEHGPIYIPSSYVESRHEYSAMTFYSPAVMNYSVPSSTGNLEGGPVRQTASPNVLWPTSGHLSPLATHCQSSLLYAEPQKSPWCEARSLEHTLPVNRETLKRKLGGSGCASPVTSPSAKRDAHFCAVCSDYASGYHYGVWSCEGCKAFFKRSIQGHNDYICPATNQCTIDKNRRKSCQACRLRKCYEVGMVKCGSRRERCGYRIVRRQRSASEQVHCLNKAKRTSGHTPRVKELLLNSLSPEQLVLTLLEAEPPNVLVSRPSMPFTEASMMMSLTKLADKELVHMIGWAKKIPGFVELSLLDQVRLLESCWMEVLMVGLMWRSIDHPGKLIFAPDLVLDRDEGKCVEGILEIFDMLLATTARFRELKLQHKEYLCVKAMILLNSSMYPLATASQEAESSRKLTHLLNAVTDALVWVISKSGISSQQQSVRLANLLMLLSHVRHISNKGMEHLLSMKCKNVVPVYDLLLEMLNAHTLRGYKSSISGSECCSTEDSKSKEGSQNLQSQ
T1 sequence (P19785 whole entry, looked up): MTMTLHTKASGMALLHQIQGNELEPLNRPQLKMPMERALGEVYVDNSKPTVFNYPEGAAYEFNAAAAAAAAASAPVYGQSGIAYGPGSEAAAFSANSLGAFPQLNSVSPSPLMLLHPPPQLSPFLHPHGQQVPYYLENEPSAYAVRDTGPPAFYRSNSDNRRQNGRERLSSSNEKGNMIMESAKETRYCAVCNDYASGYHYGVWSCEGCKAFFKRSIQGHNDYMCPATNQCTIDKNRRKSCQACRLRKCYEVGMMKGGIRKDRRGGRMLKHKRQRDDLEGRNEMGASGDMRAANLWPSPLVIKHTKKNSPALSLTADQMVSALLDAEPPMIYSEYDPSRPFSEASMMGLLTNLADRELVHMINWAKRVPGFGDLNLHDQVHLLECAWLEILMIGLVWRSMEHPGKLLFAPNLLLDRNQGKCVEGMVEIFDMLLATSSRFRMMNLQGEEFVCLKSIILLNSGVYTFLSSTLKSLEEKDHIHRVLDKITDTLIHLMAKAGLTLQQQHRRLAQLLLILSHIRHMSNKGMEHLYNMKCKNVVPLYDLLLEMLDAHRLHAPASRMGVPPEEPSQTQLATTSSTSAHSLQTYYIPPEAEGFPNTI

The target in assay [3] is T1, Estrogen receptor (Mus musculus). Put plainly: (§2) Anti-estrogenic activity in mouse uterotrophic assay at 1 ug. Type of assay: functional. Also on record: unit not given here. Summed up: as §1
Assay [4] has the same target. The experiment in a line: Anti-estrogenic activity in mouse uterotrophic assay at 10 ug. Type of assay: functional. Also on record: unit not given here. The method in brief: as §1
The target is the same in assay [5]. Put plainly: Anti-estrogenic activity in mouse uterotrophic assay at 100 ug. The assay is classed as functional. Details: unit not given here. Summed up:
as §1

Assay [6] shares this target. Put plainly: Estrogenic activity in mouse uterotrophic assay at 0 ug. The assay is classed as functional. Details: unit not given here. Summed up: (§3)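 Uterotrophic test in 20-day-old immature female NMRI mice (14.5 ± 1.2 g), 10 per group. Daily s.c. injections of compound in 0.1 mL olive oil for 3 days. Uteri excised 24 h after final dose, Bouin-fixed, washed, dried and weighed to measure stimulation of uterine growth.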

The target is the same in assay [7]. The experiment in a line: Estrogenic activity in mouse uterotrophic assay at 1 ug. Type of assay: functional. Summed up:
as §3

The target is the same in assay [8]. Put plainly: Estrogenic activity in mouse uterotrophic assay at 10 ug. The assay is classed as functional. Also on record: unit not given here. The method in brief: as §3
The target is the same in assay [9]. Put plainly: Estrogenic activity in mouse uterotrophic assay at 100 ug. Type of assay: functional. Details: unit not given here. The method in brief: as §3
Assay [10] shares this target. Put plainly: Estrogenic activity in mouse uterotrophic assay at 1000 ug. Type of assay: functional. Also on record: unit not given here. Summed up:
as §3

The target is the same in assay [11]. The experiment in a line: Estrogenic activity in mouse uterotrophic assay at 0.1 ug. The assay is classed as functional. The method in brief:
as §3

Assay [12] shares this target. The description is as §2. The assay is classed as functional. The method in brief: as §1
Assay [13] has the same target. The experiment in a line: Anti-estrogenic activity as inhibition of estrone-stimulated uterine growth in mice at 1 mg/kg. The assay is classed as functional, organism-based. Details: dose 1 mg/kg. Summed up: as §1
For assay [14] the target is unchanged. The experiment in a line: Anti-estrogenic activity as inhibition of estrone-stimulated uterine growth in mice at 10 mg/kg. Type of assay: functional, organism-based. Details: dose 10 mg/kg. Summed up:
as §1

Assay [15] has the same target. Put plainly: Estrogenic activity in mouse uterotrophic assay at 0.5 ug. Type of assay: functional. The method in brief: as §3
The target is the same in assay [16]. The experiment in a line: Estrogenic activity in mouse uterotrophic assay at 5 ug. The assay is classed as functional. The method in brief:
as §3

The target is the same in assay [17]. Put plainly: Estrogenic activity in mouse uterotrophic assay at 50 ug. Type of assay: functional. Summed up: as §3
The target is the same in assay [18]. The experiment in a line: Anti-estrogenic activity as inhibition of estrone-stimulated uterine growth in mice at 100 mg/kg. The assay is classed as functional, organism-based. Details: dose 100 mg/kg. Summed up: as §1

Take `CCC(c1ccc(CO)c(O)c1)C(CC)c1ccc(CO)c(O)c1` (centres undefined): in assay [1], the RBA was 0.03.

For `CCC(c1ccc(N(C)C)c(O)c1)C(CC)c1ccc(N(C)C)c(O)c1` (centres undefined), in assay [1], the RBA was under 0.01.

As for `CCC(c1ccc(I)c(O)c1)C(CC)c1ccc(I)c(O)c1` (centres undefined), in assay [1], the RBA is under 0.01.

With `CCOCc1ccc(C(CC)C(CC)c2ccc(COCC)c(O)c2)cc1O` (centres undefined), in [1], the RBA is under 0.01.

Take `CCC(c1ccc(O)cc1F)C(CC)c1ccc(O)cc1F` (centres undefined): the RBA in [1] was 6.5.

Take `CCC(c1ccc(O)c(C)c1)C(CC)c1ccc(O)c(C)c1` (centres undefined): the RBA in assay [1] was 8.1.

Turning to `CCC(c1ccc(C(C)=O)c(O)c1)C(CC)c1ccc(C(C)=O)c(O)c1` (centres undefined), the RBA in [1] is under 0.01.

As for `CCC(c1ccc(O)c(COC)c1)C(CC)c1ccc(O)c(COC)c1` (centres undefined), the RBA in assay [1] is 0.55.

`CCC(c1cc(O)ccc1Cl)C(CC)c1cc(O)ccc1Cl` (centres undefined): the RBA in [1] was found to be 4.2. In addition, the Activity was 13.7 in assay [2]; 40.6 in assay [3]; 41 in assay [4]; 41.5 in assay [5]; 13.7 in assay [6]; 25.1 in assay [7]. The Activity in assay [8] was determined as 47.8; in assay [9], 41.6; in assay [10], 38.5; in [11], 16.7.

In the case of `CCC(c1ccc(O)c(N)c1)C(CC)c1ccc(O)c(N)c1` (centres undefined), the RBA in [1] is 5.6.

In the case of `CCC(c1cc(O)ccc1F)C(CC)c1cc(O)ccc1F` (centres undefined), the RBA in assay [1] came to 7. Moreover, the Activity in assay [2] amounted to 13.7; in [4] it was 38.9; in assay [5], 41.2; in assay [12], 37.8; in [6], 13.1; in assay [7] it was 15.5. Also, the values for the Activity in assay [8], in assay [9] and in [10] were 23.2, 39 and 34.6, respectively.

With `CCC(c1ccc(O)c(CN(C)C)c1)C(CC)c1ccc(O)c(CN(C)C)c1` (centres undefined), in [1], the RBA was found to be 0.04.

In the case of `CCC(c1ccc(O)cc1O)C(CC)c1ccc(O)cc1O` (centres undefined), in assay [1], the RBA is 32.

As to `CCC(c1ccc(N)c(O)c1)C(CC)c1ccc(N)c(O)c1` (centres undefined), the RBA in [1] came to 0.52. Besides, the Activity in [2] was found to be 14.8; in assay [3], 33; in assay [4], 41.7; in [5], 42.3; in [6], 13.9; in assay [8], 19.9. Moreover, the Activity in assay [9] came out at 19.5; in [10] it was 36.6. This compound gave an inhibition in [13] of 29%.

As for `CCC(c1ccc(COC)c(O)c1)C(CC)c1ccc(COC)c(O)c1` (centres undefined), the RBA in [1] amounted to 0.03.

Consider `CCC(c1ccc(C)c(O)c1)C(CC)c1ccc(C)c(O)c1` (centres undefined), for which, in assay [1], the RBA stood at 0.73. Besides, the Activity in assay [2] came out at 14.8; in [3], 34.3; in [4], 39.6; in assay [5] it was 41.8; in assay [6], 13.9; in assay [7], 21.7. In addition, the Activity in assay [8] came to 45; in assay [9], 46.2; in assay [10], 43.5; in assay [11], 14.3. Further, the results for the inhibition in assay [14] and in assay [13] were 3% and 24%, respectively.

With `CCc1ccc(C(CC)C(CC)c2ccc(CC)c(O)c2)cc1O` (centres undefined), the RBA in [1] was 0.04.

For the compound `CCC(c1ccc(O)c(CO)c1)C(CC)c1ccc(O)c(CO)c1` (centres undefined), the RBA in [1] amounted to 0.71.

For the compound `CCC(c1cc(O)ccc1C)C(CC)c1cc(O)ccc1C` (centres undefined), the RBA in assay [1] is 15. In addition, the Activity in assay [2] is 13.7; in [3], 27.2; in assay [4], 25.4; in assay [5] it was 31; in assay [6] it was 13.7; in assay [15], 13.3. The Activity in assay [8] was found to be 37.5; in assay [9], 52.1; in [10], 50.5; in assay [16], 19.8; in assay [17], 41.9. In addition, the results for the inhibition in assay [18], in assay [14] and in assay [13] were 22%, 47% and 39%, respectively.

Regarding `CCC(c1ccc([N+](=O)[O-])c(O)c1)C(CC)c1ccc([N+](=O)[O-])c(O)c1` (centres undefined), the RBA in [1] turned out to be 0.02.

The term inhibition denotes how much of the control response was suppressed.
